An excerpt weighted towards active compounds, which were near 1.9% of everything screened.
TAG inh = inhibitors of triacylglycerol accumulation, primary screen, cell-based, uHTS, fluorescence, H9c2. H9c2 cells, Nile Red lipid (TAG) fluorescence; cells loaded with 200 µM oleic acid. inhibition, % at 12.5 µM. 230,000 compounds, 0.66% hits. AID 651582, 2012;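 active means pattern-corrected inhibition of lipid staining of at least 50% with the nuclear-stain viability signal not falling by more than 50%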
APP transl inh = inhibitors of APP translation via 5'UTR reporter, primary screen, APP 5'UTR luciferase, SH-SY5Y cells | 190,000 compounds, 0.82% hits | inhibition, % at 2 µM | SH-SY5Y APP 5'UTR-luciferase reporter, luminescence | AID 1285, 2008;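 active means inhibition above a set limit, derived from the sample mean plus 3 SD, cut at about 45% in these data; inconclusive means one replicate passes the limit while the other fails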
697 NFkB inh = inhibitors of PMA/ionomycin-induced NF-kB reporter, 697 cells, primary screen, B-cell NF-kB inhibitor project, cell-based, luminescence, uHTS | 697 B-cell NF-kB luciferase reporter, 16 h | inhibition, % at 4 µM | 330,000 compounds, 0.33% hits; in the data active means inhibition above about 35%
aSyn 5UTR inh = MLPCN primary screen, SNCA 5' untranslated region | alpha-synuclein 5'UTR reporter, inhibitor activity | inhibition, % (tested at 7.5 µM) | 300,000 compounds, 0.82% hits | AID 1813, 2009; in the data active means inhibition above about 60%; inconclusive means no clear call, values can overlap the other calls;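 further: H4 neuroglioblastoma cells stably carrying SNCA 5'UTR luciferase fusion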
Jurkat NFkB inh = inhibitors of induced NF-kB luciferase reporter, primary screen, TCR NF-kB activation inhibitor project, cell-based, luminescence, uHTS | inhibition, % at 4 µM | AID 435003, 2010 | 330,000 compounds, 0.53% hits | Jurkat, PMA/ionomycin-induced NF-kB luciferase reporter; in the data active means inhibition above about 50%
Lipid droplet = inhibitors of hepatocyte lipid droplet formation, primary screen, imaging, high-throughput imaging, BODIPY stain; inhibition, % at 6.5 µM; AID 1656, 2009; 240,000 compounds, 0.4% hits; AML12 mouse hepatocytes, oleate lipid droplets;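 active means lipid droplet intensity inhibited by at least 50%, with more than 500 cells counted; inconclusive means wells with under 300 cells, treated as cytotoxic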
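Assay system: AML12 hepatocytes (mouse) / Also added: 100 µM oleic acid challenge / Times: overnight treatment with compound plus oleate / Detection: high-content imaging of BODIPY-stained droplets and DAPI nuclei / Evaluation: % inhibition of lipid droplet signal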
TAG conf = triacylglycerol accumulation inhibitors, retest, confirmation, cell-based, single concentration, Nile Red fluorescence, H9c2; shares compounds with TAG inh; H9c2 lipid accumulation; cells loaded with 200 µM oleic acid; inhibition, % at 12.5 µM; 990 compounds, 71% hits;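 active means mean inhibition across replicates of 40% or more; inactive means mean inhibition below 40%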
Each line names hits and unclear results; the compound was inactive in the other large screens (follow-up assays come after a bar, where shown).

OCCCn1c(C2CCCN2c2nc(-c3ccc(F)cc3)cs2)nc2cc(C(F)(F)F)ccc21 (stereo unspecified)	TAG inh 60 (no result: APP transl inh, Lipid droplet) | TAG conf 57
O=C(OCc1ccc(Br)cc1)c1cc([N+](=O)[O-])ccc1N1CCOCC1	TAG inh 52 (no result: APP transl inh, 697 NFkB inh, aSyn 5UTR inh, Jurkat NFkB inh, Lipid droplet) | TAG conf 61
COc1cc(-c2cnc3c(NC=O)cc(-c4cccc(NC(C)=O)c4)cn23)cc(OC)c1OC	TAG inh 73 (no result: APP transl inh, 697 NFkB inh, aSyn 5UTR inh, Jurkat NFkB inh, Lipid droplet) | TAG conf 96
CCn1c(COc2ccc(C(C)C)cc2)nnc1SCC(=O)Nc1nccs1	TAG inh 57 (no result: APP transl inh) | TAG conf inactive
COc1ccc(NC(=O)C2(C)Cc3c(-c4ccc5c(c4)OCO5)ccnc3O2)cn1 (stereo unspecified)	TAG inh 52 (no result: APP transl inh, 697 NFkB inh, aSyn 5UTR inh, Jurkat NFkB inh, Lipid droplet) | TAG conf 53
Fc1ccc(F)c(C2=NNC(=Nc3ccccc3F)SC2)c1	none (no result: TAG inh)
Cc1cc(/C=N/n2cnnc2)c(C)n1-c1ccc(OCc2ccccc2F)cc1	none (no result: TAG inh, Lipid droplet)
COc1cc(C(=O)NC(=S)N(C)Cc2ccccc2)cc(OC)c1OC	none (no result: TAG inh)
COc1ccc2sc(-c3ccc(N(C)C)cc3)c(C#CCCO)c2c1	TAG inh 76 (no result: APP transl inh, aSyn 5UTR inh, Lipid droplet) | TAG conf 87
Cc1oc2c(Cl)c(Cl)c(O)c(CN(C)C)c2c1C(=O)c1ccc(Cl)cc1	none (no result: APP transl inh)
Cc1nc(C(=O)O)cc2c1[nH]c1ccccc12	none (no result: TAG inh, APP transl inh, Lipid droplet)
O=C(Cc1n[nH]c(=O)c2ccccc12)OCC(=O)c1ccc2c(c1)OCCO2	TAG inh 81, APP transl inh 95, aSyn 5UTR inh 80 (no result: Lipid droplet) | TAG conf 56
COc1ccc(C)cc1NC(=O)CN1CCN(S(=O)(=O)c2ccc3ccccc3c2)CC1	none (no result: APP transl inh, aSyn 5UTR inh, Lipid droplet)
OCCCn1c(C2CCCN2c2nc(-c3ccc(Cl)cc3)cs2)nc2cc(Cl)c(N3CCCCC3)cc21 (stereo unspecified)	TAG inh 62 (no result: APP transl inh, Lipid droplet) | TAG conf 56
COc1ccc(OCCn2c(=N)n(CCO)c3ccccc32)cc1	none (no result: Lipid droplet)
CCOc1ccccc1N1CCN(S(=O)(=O)c2ccc3c4c(cccc24)C(=O)N3)CC1	TAG inh 52 | TAG conf inactive
CC1(C(=O)Nc2ccc3c(c2)OCO3)Cc2c(-c3cccc(C(N)=O)c3)ccnc2O1 (stereo unspecified)	TAG inh 59 (no result: APP transl inh, 697 NFkB inh, aSyn 5UTR inh, Jurkat NFkB inh, Lipid droplet) | TAG conf 69
Cc1ccc(S(=O)(=O)n2c(N)nc3ccccc32)cc1	none (no result: APP transl inh)
CN(CCC#N)C(=O)COC(=O)c1ccc2c(c1)C(=O)N(C1CCCCC1)C2=O	none (no result: APP transl inh)
CCCCN(C(=O)COc1ccc(F)cc1)c1c(N)n(CC(C)C)c(=O)[nH]c1=O	none (no result: APP transl inh, 697 NFkB inh, aSyn 5UTR inh, Jurkat NFkB inh, Lipid droplet)
O=C1COc2ccc(C(=O)CSc3nc4ccccc4c(=O)n3-c3ccc(Cl)c(Cl)c3)cc2N1	TAG inh 61 | TAG conf 66
N=c1n(CCO)c2ccccc2n1CCOc1ccc(Cl)cc1Cl	TAG inh 91 (no result: Lipid droplet) | TAG conf 64
C=CCC[C@@H](Cc1ccc(F)cc1)C(=O)OC[C@@H](Cc1c[nH]c2ccccc12)NC(=O)[C@@H](CC=C)CC(=O)N(CCO)Cc1ccccc1	TAG inh 60 (no result: APP transl inh, aSyn 5UTR inh, Lipid droplet) | TAG conf 60
O=c1[nH]nc(SC2CCCCC2)c(=O)[nH]1	none (no result: APP transl inh, 697 NFkB inh, aSyn 5UTR inh, Jurkat NFkB inh, Lipid droplet)
COc1ccc(NC(=O)CSc2nnc(C)s2)cc1S(=O)(=O)N1CCOCC1	none (no result: APP transl inh, aSyn 5UTR inh, Lipid droplet)
Cc1cc(C)c(C)c(OCCCCN2CCCCC2)c1	none (no result: APP transl inh)
Cc1ccc2c(c1)N(C(=O)CCC(=O)NCCCN1CCC(Cc3ccccc3)CC1)CCO2	TAG inh 61 (no result: APP transl inh) | TAG conf 60
CC(=O)Nc1cccc(-c2ccnc3c2CC(C)(C(=O)NCc2ccc(N(C)C)cc2)O3)c1 (stereo unspecified)	TAG inh 57 (no result: APP transl inh, 697 NFkB inh, aSyn 5UTR inh, Jurkat NFkB inh, Lipid droplet) | TAG conf 54

Assay outcomes (PubChem BioAssay)
